Assay [1] deals with Rattus norvegicus. The assay is described as follows: Blood pressure of the urethane-anesthetized normotensive Wistar rat was tested 30 min after inducing the compound on dose of 1.0 mg/kg. The class given is functional. The method in brief: (§1)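 Urethane-anesthetized normotensive Wistar rats given a single iv injection at 1.0 mg/kg. Blood pressure (mmHg) and heart rate (beats/min) recorded, and the change reported at 5, 10, 15, 30 and 60 min after dosing. Saline-injected controls. Mean ± SE, n = 8. Significance versus saline by analysis of variance.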

The subject of assay [2] is Rattus norvegicus. The assay is described as follows: Blood pressure of the urethane-anesthetized normotensive Wistar rat was tested 5 min after inducing the compound on dose of 1.0 mg/kg. The class given is functional. In a few lines:
as §1

Assay [3] relates to Rattus norvegicus. The assay is described as follows: Blood pressure of the urethane-anesthetized normotensive Wistar rat was tested 10 min after inducing the compound on dose of 1.0 mg/kg. The class given is functional. In a few lines: as §1
Assay [4] has as its system Rattus norvegicus. The assay is described as follows: Blood pressure of the urethane-anesthetized normotensive Wistar rat was tested 15 min after inducing the compound on dose of 1.0 mg/kg. The class given is functional. The method in brief:
as §1

For assay [5], the system named is Rattus norvegicus. Description: Blood pressure of the urethane-anesthetized normotensive Wistar rat was tested 60 min after inducing the compound on dose of 1.0 mg/kg. The class given is functional. In a few lines:
as §1

The test system of assay [6] is Rattus norvegicus. Description: Heart rate of the urethane-anesthetized normotensive Wistar rat was tested 10 min after inducing the compound on dose of 1.0 mg/kg. The class given is functional. In a few lines:
as §1

In assay [7] the test system is Rattus norvegicus. The assay is described as follows: Heart rate of the urethane-anesthetized normotensive Wistar rat was tested 15 min after inducing the compound on dose of 1.0 mg/kg. The class given is functional. In a few lines: as §1
Assay [8] concerns Rattus norvegicus. Description: Heart rate of the urethane-anesthetized normotensive Wistar rat was tested 30 min after inducing the compound on dose of 1.0 mg/kg. The class given is functional. In a few lines: as §1
In assay [9] the test system is Rattus norvegicus. The assay is described as follows: Heart rate of the urethane-anesthetized normotensive Wistar rat was tested 5 min after inducing the compound on dose of 1.0 mg/kg. The class given is functional. In a few lines:
as §1

The test system of assay [10] is Rattus norvegicus. Description: Heart rate of the urethane-anesthetized normotensive Wistar rat was tested 60 min after inducing the compound on dose of 1.0 mg/kg. The class given is functional. In a few lines:
as §1

For assay [11], the species on record is Cavia porcellus. The assay is described as follows: Positive chronotropic effect was evaluated on atrial muscles of the guinea pig. The class given is functional, Muscle tissue. The conditions noted are these: Cavia porcellus, Muscle tissue; read-out: pA2 (converted).
The species entered for assay [12] is Cavia porcellus. Description: Positive inotropic effect was evaluated on atrial muscles of the guinea pig. The class given is functional, Muscle tissue. Particulars: Cavia porcellus, Muscle tissue; read-out: pA2 (converted).

Take `CCCCCCCCC(=O)NCc1ccc(OCC(O)CNC2CC2)c(OC)c1` (stereo not drawn): the BP in assay [1] is 3.67 mmHg; in assay [2], -0.11 mmHg; in assay [3], 3.11 mmHg; in assay [4] it was 3.89 mmHg; in assay [5], 2.22 mmHg. Also, the HR in assay [6] is -38.89 beats min-1; in assay [7] it was -23.67 beats min-1; in [8] it was -11.89 beats min-1; in assay [9] it was -47.67 beats min-1; in assay [10] it was -2.67 beats min-1.
Turning to `CCCCCCCCC(=O)NCc1ccc(OCC(O)CNC2CCCCC2)c(OC)c1` (stereo not drawn), the BP in [1] is listed as 1.33 mmHg; in assay [2], -4.11 mmHg; in assay [3], -4.22 mmHg; in assay [4] it was -3.67 mmHg; in [5], 0.67 mmHg. Also, the HR in assay [6] is reported as -28.44 beats min-1; in [7] it was -11.67 beats min-1; in assay [8], -1.78 beats min-1; in assay [9], -32.33 beats min-1; in assay [10], 2.78 beats min-1.
As for `CCCCCCCCC(=O)NCc1ccc(OCC(O)CNCCC)c(OC)c1` (stereo in doubt; 6), the values for the Kb in [11] and in [12] were 93.3 nM and 25.1 nM, respectively. Further, the BP in assay [1] (1 mg/kg) was -1.11 mmHg; in assay [2] (1 mg/kg), -1.56 mmHg; in assay [3] (1 mg/kg), -2.67 mmHg; in assay [4] (1 mg/kg), -1.89 mmHg; in assay [5] (1 mg/kg), 4.78 mmHg. Also, the HR in assay [6] (1 mg/kg) is reported as -28.22 beats min-1; in assay [7] (1 mg/kg), -19.89 beats min-1; in assay [8] (1 mg/kg) it was -5 beats min-1; in assay [9] (1 mg/kg), -36.78 beats min-1; in [10] (1 mg/kg), -7.56 beats min-1.
For the compound `CCCCCCCCC(=O)NCc1ccc(OCC(O)CNCCCCCC)c(OC)c1` (stereo not drawn), the Kb in [11] was 933 nM; in [12], 66.1 nM. In addition, the BP in [1] is -2.11 mmHg; in assay [2], -2.22 mmHg; in assay [3], -2.89 mmHg; in [4] it was -4.44 mmHg; in assay [5], 1.89 mmHg. Also, the HR in [6] is on record as -24.11 beats min-1; in assay [7] it was -14.89 beats min-1; in assay [8], -12.67 beats min-1; in [9] it was -35.56 beats min-1; in [10], -8 beats min-1.
In the case of `CCCCCCCCC(=O)NCc1ccc(OCC(O)CNC(C)C)c(OC)c1` (stereo not drawn), the Kb in assay [11] is 17 nM; in assay [12], 8.51 nM. In addition, the BP in [1] is reported as -6.67 mmHg; in assay [2] it was -0.44 mmHg; in assay [3], -1.22 mmHg; in [4] it was -2.89 mmHg; in [5] it was -1.33 mmHg. Also, the HR in assay [6] is reported as -40.78 beats min-1; in [7], -35.44 beats min-1; in assay [8], -32.67 beats min-1; in assay [9] it was -50.22 beats min-1; in assay [10], -20 beats min-1.
For the compound `CC(C)NCC(O)COc1cccc2ccccc12` (stereo not drawn) [PROPRANOLOL], the BP is listed as -4.67 mmHg in assay [1]; -2.83 mmHg in [2]; -6.33 mmHg in assay [3]; -6.5 mmHg in assay [4]; 2.17 mmHg in assay [5]. Further, the HR in assay [6] was -63.85 beats min-1; in assay [7], -65.28 beats min-1; in assay [8], -62.57 beats min-1; in assay [9] it was -57.28 beats min-1; in assay [10] it was -52.14 beats min-1.
Take `CCCCCCCCC(=O)NCc1ccc(OCC(O)CNC)c(OC)c1` (stereo not drawn): the Kb was 295 nM in assay [11] and 74.1 nM in assay [12]. The BP in [1] was 1.89 mmHg; in assay [2], -1.11 mmHg; in assay [3] it was -0.22 mmHg; in [4], -0.56 mmHg; in assay [5], 0.78 mmHg. In addition, the HR in assay [6] is -17.33 beats min-1; in [7] it was -12.22 beats min-1; in assay [8], 14.56 beats min-1; in assay [9], -34.56 beats min-1; in [10], 4.78 beats min-1.
With `CCCCCCCCC(=O)NCc1ccc(OCC(O)CNCC(C)C)c(OC)c1` (stereo not drawn), the Kb is 117 nM in assay [11] and 26.9 nM in [12]. In addition, the BP in assay [1] is recorded as 2 mmHg; in [2], -2.75 mmHg; in [3] it was 1.63 mmHg; in assay [4], 1.63 mmHg; in [5], 0.25 mmHg. The HR in [6] is -35.25 beats min-1; in assay [7] it was -27.13 beats min-1; in assay [8] it was 4.13 beats min-1; in assay [9], -39.88 beats min-1; in assay [10] it was 3.13 beats min-1.
Regarding `CCCCCCCCC(=O)NCc1ccc(OCC(O)CNCCCCC)c(OC)c1` (stereo not drawn), the values for the Kb in [11] and in [12] were 64.6 nM and 28.2 nM, respectively. Moreover, the BP in assay [1] was 3.67 mmHg; in assay [2], -4.67 mmHg; in assay [3], -1.67 mmHg; in assay [4], -0.88 mmHg; in [5], 2.44 mmHg. Also, the HR in assay [6] is -23.33 beats min-1; in assay [7], -10.22 beats min-1; in assay [8] it was -5.78 beats min-1; in assay [9] it was -25.11 beats min-1; in assay [10] it was -6.56 beats min-1.
Take `CCCCCCCCC(=O)NCc1ccc(OCC(O)CNC(C)(C)C)c(OC)c1` (stereo not drawn): the Kb in assay [11] is 39.8 nM; in [12], 15.8 nM. The BP in assay [1] stood at 1.25 mmHg; in [2], 3.13 mmHg; in assay [3], 3.38 mmHg; in [4], 2.38 mmHg; in [5], 4.63 mmHg. The HR in assay [6] is reported as -37.75 beats min-1; in assay [7] it was -29.5 beats min-1; in [8] it was -24.88 beats min-1; in assay [9], -45 beats min-1; in assay [10], -18.5 beats min-1.
With `CCCCCCCCC(=O)NCc1ccc(OCC(O)CNCC)c(OC)c1` (stereo not drawn), the figures for the Kb in assay [11] and in assay [12] were 117 nM and 53.7 nM, respectively. For the same compound, the BP in [1] is -2.44 mmHg; in assay [2], 7.44 mmHg; in assay [3], 2.56 mmHg; in assay [4] it was 1.11 mmHg; in [5] it was 1.88 mmHg. Besides, the HR in assay [6] is given as -32.22 beats min-1; in [7], -28 beats min-1; in [8], -21.11 beats min-1; in assay [9], -38.33 beats min-1; in assay [10] it was 2.56 beats min-1.
On to `CCCCCCCCC(=O)NCc1ccc(OCC(O)CNC(C)CC)c(OC)c1` (stereo not drawn), for which the results for the Kb in assay [11] and in assay [12] were 120 nM and 22.4 nM, respectively. Also, the BP in assay [1] is recorded as -0.88 mmHg; in assay [2] it was 4.11 mmHg; in [3], 4.89 mmHg; in assay [4] it was 3.33 mmHg; in [5] it was 1.22 mmHg. The HR was -35.44 beats min-1 in [6]; -32.33 beats min-1 in [7]; -25.11 beats min-1 in [8]; -38.56 beats min-1 in [9]; -9.56 beats min-1 in assay [10].

These data come from ChEMBL document CHEMBL1127688, “Guaiacoxypropanolamine derivatives of capsaicin: a new family of beta-adrenoceptor blockers with intrinsic cardiotonic properties” (J Med Chem, 1994).
